Laboratory results published in ChEMBL document CHEMBL3286159, “Design, synthesis and molecular docking of amide and urea derivatives as Escherichia coli PDHc-E1 inhibitors” (Bioorg Med Chem, 2014).

Assay: Inhibition of purified Escherichia coli PDHc-E1 using sodium pyruvate as substrate assessed as reduction of 2,6-DichloroPhenolindophenol after 3 mins by spectrophotometry
Method in brief: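 E. coli PDHc-E1 expressed as MBP fusion from pMal-C2X in E. coli TB1 (IPTG 0.5 mM, 7 h, 25 °C) and purified by MBP affinity. Mix of 50 mM K3PO4 pH 7.2, 2.0 mM pyruvate, 0.8 mM 2,6-DCPIP, 7.1 µM enzyme and inhibitor preincubated 3 min at 37 °C. ThDP (0–200 µM) added to start. DCPIP reduction read at 600 nm. Initial rates fit to Hill equation for IC50.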

| IC50 [µM] | Compound |
| --- | --- |
| 45.4 | Cc1ncc(CNC(=O)COc2ccccc2)c(N)n1 |
| 9.45 | Cc1ncc(CNC(=O)COc2ccc(Cl)cc2Cl)c(N)n1 |
| 13 | Cc1ncc(CNC(=O)COc2ccc(Cl)cc2)c(N)n1 |
| 3.58 | Cc1ncc(CNC(=O)COc2ccc([N+](=O)[O-])cc2)c(N)n1 |
| 21.6 | Cc1ccc(OCC(=O)NCc2cnc(C)nc2N)cc1 |
| 11.1 | Cc1ncc(CNC(=O)COc2ccc(Br)cc2)c(N)n1 |
| 16.8 | COc1ccc(OCC(=O)NCc2cnc(C)nc2N)cc1 |
| 60.8 | Cc1ncc(CNC(=O)COc2ccccc2Br)c(N)n1 |
| 16.6 | Cc1ncc(CNC(=O)COc2ccccc2Cl)c(N)n1 |
| 17.4 | Cc1ncc(CNC(=O)COc2ccc(F)cc2)c(N)n1 |
| 7.6 | Cc1ncc(CNC(=O)COc2ccc(F)cc2Cl)c(N)n1 |
| 4.9 | Cc1ncc(CNC(=O)COc2ccc([N+](=O)[O-])cc2Cl)c(N)n1 |
| 21.9 | Cc1ncc(CNC(=O)COc2ccc(Cl)cc2C)c(N)n1 |
| 13.4 | Cc1ncc(CNC(=O)COc2ccc(C#N)cc2)c(N)n1 |
| 6.3 | COc1ccc(OCNC(=O)NCc2cnc(C)nc2N)cc1 |

| Compound | IC50 [µM] |
| --- | --- |
| Cc1ncc(CNC(=O)NCOc2ccccc2)c(N)n1 | 12.9 |
| Cc1ccc(OCNC(=O)NCc2cnc(C)nc2N)cc1 | 9.23 |
| Cc1ncc(CNC(=O)NCOc2ccc(F)cc2)c(N)n1 | 10.3 |
| Cc1ncc(CNC(=O)NCOc2ccc(Cl)cc2)c(N)n1 | 3.67 |
